Measurements published in ChEMBL document CHEMBL4219111, “Multifunctional 5,6-dimethoxybenzo[d]isothiazol-3(2H)-one-N-alkylbenzylamine derivatives with acetylcholinesterase, monoamine oxidases and β-amyloid aggregation inhibitory activities as potential agents against Alzheimer's disease” (Bioorg Med Chem, 2018).
Active and inactive are the calls of the source. No cut-off for these calls is given here.

How the values were obtained:
[1] = molecular target: Amyloid-beta precursor protein (Homo sapiens) (UniProt P05067); assay: Inhibition of self-induced aggregation of amyloid beta (1 to 42) (unknown origin) at 25 uM after 24 hrs by thioflavin T fluorescence-based fluorometric method relative to control
Sequence of Amyloid-beta precursor protein (Homo sapiens) (P05067 whole entry): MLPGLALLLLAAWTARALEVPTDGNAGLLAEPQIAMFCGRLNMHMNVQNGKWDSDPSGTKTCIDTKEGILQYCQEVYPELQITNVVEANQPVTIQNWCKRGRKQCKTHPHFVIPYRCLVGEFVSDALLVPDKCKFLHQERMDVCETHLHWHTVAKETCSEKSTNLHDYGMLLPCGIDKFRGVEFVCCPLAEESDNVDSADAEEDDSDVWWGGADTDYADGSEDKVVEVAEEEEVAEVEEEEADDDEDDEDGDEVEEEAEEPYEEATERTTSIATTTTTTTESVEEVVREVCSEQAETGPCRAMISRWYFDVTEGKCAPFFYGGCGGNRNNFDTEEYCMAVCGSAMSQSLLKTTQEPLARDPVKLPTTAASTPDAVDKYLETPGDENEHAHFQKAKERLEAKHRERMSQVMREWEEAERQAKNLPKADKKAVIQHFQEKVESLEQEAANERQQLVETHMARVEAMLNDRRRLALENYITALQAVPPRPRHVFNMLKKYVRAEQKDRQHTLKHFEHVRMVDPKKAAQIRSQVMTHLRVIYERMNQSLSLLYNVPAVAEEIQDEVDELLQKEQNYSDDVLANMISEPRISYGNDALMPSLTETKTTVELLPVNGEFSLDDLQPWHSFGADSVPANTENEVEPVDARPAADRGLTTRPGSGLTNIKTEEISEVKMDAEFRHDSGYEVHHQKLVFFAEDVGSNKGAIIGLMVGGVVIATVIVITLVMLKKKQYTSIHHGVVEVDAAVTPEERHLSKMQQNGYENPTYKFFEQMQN
In short: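 Aβ1-42 pretreated in HFIP 24 h at room temperature, dried, redissolved in DMSO. Peptide (25 µM final) incubated with compound (25 µM final) in 50 mM phosphate pH 7.4 for 24 h at 37 °C. ThT (5 µM) added in 50 mM glycine-NaOH pH 8.5; fluorescence read at ex 446/em 490 nm. Inhibition = (1 − IFi/IFc)×100 after background subtraction, triplicate.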

Rattus norvegicus = species: Rattus norvegicus; assay: Inhibition of rat serum BuChE using butyrylthiocholine iodide as substrate measured at 50 uM after 15 mins by Ellman's method relative to control
In short: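 Rat serum (25%) as enzyme source; modified Ellman method in […] pH 7.4 with 1 mmol/L butyrylthiocholine iodide and 0.2% DTNB; 37 °C for 15 min, absorbance at 405 nm. Percent inhibition at 50 µM test compound, each concentration in triplicate.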

Acetylcholinesterase = Acetylcholinesterase (Electrophorus electricus, UniProt O42275); assay: Inhibition of Electrophorus electricus AChE using acetylthiocholine iodide as substrate measured after 15 mins by Ellman's method
Sequence of Acetylcholinesterase (O42275 whole entry): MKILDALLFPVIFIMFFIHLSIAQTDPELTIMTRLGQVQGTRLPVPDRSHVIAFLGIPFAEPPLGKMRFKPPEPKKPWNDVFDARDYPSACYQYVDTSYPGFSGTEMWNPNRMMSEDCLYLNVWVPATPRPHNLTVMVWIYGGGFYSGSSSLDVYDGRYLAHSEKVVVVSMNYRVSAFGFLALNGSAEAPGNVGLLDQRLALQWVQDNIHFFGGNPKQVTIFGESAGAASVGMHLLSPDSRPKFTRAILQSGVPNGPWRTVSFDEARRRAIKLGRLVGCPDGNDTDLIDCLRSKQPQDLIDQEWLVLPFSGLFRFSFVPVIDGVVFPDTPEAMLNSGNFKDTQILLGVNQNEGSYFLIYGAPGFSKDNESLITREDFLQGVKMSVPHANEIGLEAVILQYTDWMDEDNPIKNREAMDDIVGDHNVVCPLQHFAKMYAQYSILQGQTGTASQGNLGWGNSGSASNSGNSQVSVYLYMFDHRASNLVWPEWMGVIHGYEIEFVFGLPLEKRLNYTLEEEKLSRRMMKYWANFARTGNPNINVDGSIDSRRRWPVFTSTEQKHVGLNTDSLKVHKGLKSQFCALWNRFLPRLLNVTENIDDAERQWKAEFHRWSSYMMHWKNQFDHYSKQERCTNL

[2] = molecular target: T1, Amine oxidase [flavin-containing] A (Homo sapiens, UniProt P21397); assay: Inhibition of recombinant human MAO-A using kynuramine as substrate after 30 mins by fluorescence assay
T1 sequence (P21397 whole entry): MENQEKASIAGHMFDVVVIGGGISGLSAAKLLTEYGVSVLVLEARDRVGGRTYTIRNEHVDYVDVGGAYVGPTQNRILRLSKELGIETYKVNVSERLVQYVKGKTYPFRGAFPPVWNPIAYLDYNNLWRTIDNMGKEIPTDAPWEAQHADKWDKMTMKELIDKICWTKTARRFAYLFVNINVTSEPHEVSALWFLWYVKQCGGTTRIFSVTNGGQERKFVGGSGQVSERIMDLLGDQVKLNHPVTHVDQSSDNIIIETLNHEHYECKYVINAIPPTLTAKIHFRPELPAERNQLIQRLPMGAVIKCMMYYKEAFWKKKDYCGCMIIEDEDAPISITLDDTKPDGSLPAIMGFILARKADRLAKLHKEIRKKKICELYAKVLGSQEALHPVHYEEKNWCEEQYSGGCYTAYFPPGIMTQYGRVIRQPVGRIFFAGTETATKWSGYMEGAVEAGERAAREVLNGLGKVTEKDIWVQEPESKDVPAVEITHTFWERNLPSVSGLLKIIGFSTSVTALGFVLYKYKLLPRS

Homo sapiens = species: Homo sapiens; assay: Selectivity index, ratio of IC50 for recombinant human MAO-A to IC50 for recombinant human MAO-B
In short: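 Ratio of IC50s, each from a sigmoidal curve of initial kynuramine oxidation rate versus log inhibitor concentration. Curves used six concentrations within 0-100 µM, spanning at least three orders of magnitude. IC50s determined in triplicate.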

[3] = Antioxidant activity assessed as trolox equivalents of AAPH radical scavenging activity at 5 uM preincubated for 15 mins followed by AAPH addition measured every min for 90 mins by ORAC-FL assay; format: functional
In short: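 ORAC-FL in 75 mM phosphate buffer pH 7.4, 200 µL final. Sample plus fluorescein (150 nM final) pre-incubated 15 min at 37 °C, then AAPH added (12 mM final). Fluorescence read every minute for 90 min, ex 485/em 535 nm, normalized to FL+AAPH blank. Trolox standard 1-8 µM final; values given as µM Trolox equivalent per µM compound. Duplicate wells, at least three independent assays.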

[4] = molecular target: T2, Amine oxidase [flavin-containing] B (Homo sapiens, UniProt P27338); assay: Inhibition of recombinant human MAO-B using kynuramine as substrate after 30 mins by fluorescence assay
T2 sequence (P27338 whole entry): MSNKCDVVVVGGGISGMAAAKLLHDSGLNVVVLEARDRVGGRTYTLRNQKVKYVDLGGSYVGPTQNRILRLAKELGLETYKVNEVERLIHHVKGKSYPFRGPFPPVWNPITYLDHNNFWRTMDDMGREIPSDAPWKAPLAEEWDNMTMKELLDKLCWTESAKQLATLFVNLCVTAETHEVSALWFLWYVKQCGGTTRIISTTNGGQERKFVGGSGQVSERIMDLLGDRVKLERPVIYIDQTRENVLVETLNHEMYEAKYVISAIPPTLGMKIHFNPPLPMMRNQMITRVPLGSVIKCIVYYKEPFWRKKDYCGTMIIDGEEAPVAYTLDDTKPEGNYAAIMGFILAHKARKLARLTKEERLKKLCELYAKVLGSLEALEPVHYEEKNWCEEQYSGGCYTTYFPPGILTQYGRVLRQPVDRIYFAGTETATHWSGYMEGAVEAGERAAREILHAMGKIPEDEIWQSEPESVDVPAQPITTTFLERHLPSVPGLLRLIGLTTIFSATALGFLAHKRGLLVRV

[5] = molecular target: T2, Amine oxidase [flavin-containing] B; assay: Inhibition of recombinant human MAO-B at 10 uM using kynuramine as substrate after 30 mins by fluorescence assay relative to control; settings: 0.5 h
In short: (§1)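 Recombinant human MAO-A or MAO-B, kynuramine substrate (45 µM for MAO-A, 30 µM for MAO-B), in 100 mM potassium phosphate pH 7.40 with 20.2 mM KCl and under 4% DMSO. Enzyme (7.5 µg/mL) starts the reaction; 30 min at 37 °C. Stopped with NaOH plus water, centrifuged, supernatant fluorescence read at ex 310/em 400 nm. Percent inhibition at 10 µM.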

[6] = molecular target: T1, Amine oxidase [flavin-containing] A; assay: Inhibition of recombinant human MAO-A at 10 uM using kynuramine as substrate after 30 mins by fluorescence assay relative to control; settings: 0.5 h; in short: as §1
[7] = Effective permeability of the compound at 100 ug/ml after 18 hrs by PAMPA-BBB assay
[8] = molecular target: Acetylcholinesterase (Electrophorus electricus) (UniProt O42275); assay: Mixed type inhibition of Electrophorus electricus AChE at 0.1 to 0.5 uM using varying levels of acetylthiocholine iodide as substrate incubated for 15 mins followed by substrate addition by Lineweaver-Burk plot analysis
Sequence of Acetylcholinesterase (Electrophorus electricus) (O42275 24-633 limits assumed): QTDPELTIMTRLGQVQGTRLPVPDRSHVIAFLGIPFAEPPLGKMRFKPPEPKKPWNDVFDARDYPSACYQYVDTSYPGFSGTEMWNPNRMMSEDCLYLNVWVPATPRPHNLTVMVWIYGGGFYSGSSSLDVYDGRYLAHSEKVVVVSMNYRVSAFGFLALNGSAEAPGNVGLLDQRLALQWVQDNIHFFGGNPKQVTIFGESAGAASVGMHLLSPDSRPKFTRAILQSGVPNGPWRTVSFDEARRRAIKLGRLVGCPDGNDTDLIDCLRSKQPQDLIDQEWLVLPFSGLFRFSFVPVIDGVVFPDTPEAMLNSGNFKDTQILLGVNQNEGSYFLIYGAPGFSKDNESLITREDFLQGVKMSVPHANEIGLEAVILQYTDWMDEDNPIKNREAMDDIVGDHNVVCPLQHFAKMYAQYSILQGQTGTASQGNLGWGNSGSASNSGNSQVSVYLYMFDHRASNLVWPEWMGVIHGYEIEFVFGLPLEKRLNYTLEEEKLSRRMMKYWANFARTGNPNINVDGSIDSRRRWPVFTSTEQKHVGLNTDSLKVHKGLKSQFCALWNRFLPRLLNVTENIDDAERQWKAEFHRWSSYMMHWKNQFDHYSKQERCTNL

Compound COc1cc2sn(CCCCN(C)Cc3ccccc3)c(=O)c2cc1OC has an inhibition [1] of 17.3%, an inhibition (Rattus norvegicus) of 14.7% and an IC50 (Acetylcholinesterase) of 1.2 µM. It also gave an IC50 [2] of 8.9 µM, a Ratio IC50 (Homo sapiens) of 0.45 and an Activity [3] of 0.21 equiv. It also gave an IC50 [4] of 19.7 µM.
COc1cc2sn(CCCCCCN(C)Cc3ccccc3)c(=O)c2cc1OC showed an inhibition [1] of 4.3%, an inhibition (Rattus norvegicus) of 23.1% and an IC50 (Acetylcholinesterase) of 0.35 µM. It also gave an IC50 [2] of 23 µM, a Ratio IC50 (Homo sapiens) of 1.74 and an Activity [3] of 0.29 equiv. It also gave an IC50 [4] of 13.2 µM.
For CCN(CCCn1sc2cc(OC)c(OC)cc2c1=O)Cc1ccc(N(C)C)cc1, the inhibition [1] was 13.4%, the inhibition (Rattus norvegicus) was 9.6% and the IC50 (Acetylcholinesterase) was 12.9 µM. The inhibition at 10 µM [5] was 40.1%, the IC50 [2] was 11.3 µM and the Activity [3] was 0.58 equiv.
With COc1ccccc1CN(C)CCCCCCN1C(=O)c2cc(OC)c(OC)cc2S1(=O)=O the inhibition [1] was 23.9%, the inhibition (Rattus norvegicus) was < 5% and the inhibition at 10 µM [6] was 28.1%. It also gave an IC50 (Acetylcholinesterase) of 1.02 µM, an inhibition at 10 µM [5] of 29.2% and an Activity [3] of 0.16 equiv.
Work on CCN(CCCn1sc2cc(OC)c(OC)cc2c1=O)Cc1ccccc1N(C)C yielded an inhibition [1] of 19.8%, an inhibition (Rattus norvegicus) of 27.9% and an IC50 (Acetylcholinesterase) of 9.7 µM. For the same compound, the inhibition at 10 µM [5] was 45.4%, the IC50 [2] was 16.6 µM and the Activity [3] was 0.22 equiv.
COc1cc2s[nH]c(=O)c2cc1OC showed an inhibition [1] of 12.2%, an inhibition (Rattus norvegicus) of 10.3% and an IC50 (Acetylcholinesterase) of 34.9 µM. For the same compound, the inhibition at 10 µM [5] was 14%, the IC50 [2] was 21 µM and the Activity [3] was 0.29 equiv.
For CCN(CCCCCCn1sc2cc(OC)c(OC)cc2c1=O)Cc1ccccc1, the Papp at 18 h, 100 ug/ml [7] was 15.6 ×10⁻⁶ cm/s, the inhibition [1] was 35.4% and the inhibition (Rattus norvegicus) was 48.2%. The IC50 (Acetylcholinesterase) was 0.29 µM, the inhibition [8] was “Active” and the IC50 [2] was 8.2 µM. It also gave a Ratio IC50 (Homo sapiens) of 0.41, an Activity [3] of 0.27 equiv and an IC50 [4] of 20.1 µM.
With CCN(CCCCn1sc2cc(OC)c(OC)cc2c1=O)Cc1ccccc1 the inhibition [1] was 9.4%, the inhibition (Rattus norvegicus) was 21.8% and the IC50 (Acetylcholinesterase) was 0.8 µM. It also gave an IC50 [2] of 19.9 µM, a Ratio IC50 (Homo sapiens) of 0.99 and an Activity [3] of 0.53 equiv. It also gave an IC50 [4] of 20.1 µM.
CCN(CCCCCCn1sc2cc(OC)c(OC)cc2c1=O)Cc1ccc(N(C)C)cc1 showed an inhibition [1] of 33.4%, an inhibition (Rattus norvegicus) of 22.7% and an IC50 (Acetylcholinesterase) of 6.5 µM. It also gave an IC50 [2] of 7.1 µM, a Ratio IC50 (Homo sapiens) of 0.57 and an Activity [3] of 1.92 equiv. It also gave an IC50 [4] of 12.4 µM.
CCN(CCCCCCN1C(=O)c2cc(OC)c(OC)cc2S1(=O)=O)Cc1ccccc1 showed an inhibition [1] of 6%, an inhibition (Rattus norvegicus) of 35.7% and an inhibition at 10 µM [6] of 30.2%. For the same compound, the IC50 (Acetylcholinesterase) was 13.1 µM, the inhibition at 10 µM [5] was 38.9% and the Activity [3] was 0.2 equiv.
For COc1ccccc1CN(C)CCCCCCn1c(=O)c2cc(OC)c(OC)cc2[s+]1[O-] (centres undefined), the inhibition [1] was 38%, the inhibition (Rattus norvegicus) was 28.7% and the inhibition at 10 µM [6] was 23.8%. For the same compound, the IC50 (Acetylcholinesterase) was 0.8 µM, the inhibition at 10 µM [5] was 12.2% and the Activity [3] was 0.33 equiv.
Compound CCN(CCCn1sc2cc(OC)c(OC)cc2c1=O)Cc1ccccc1OC has an inhibition [1] of 12.4%, an inhibition (Rattus norvegicus) of 18.9% and an IC50 (Acetylcholinesterase) of 8.3 µM. It also gave an inhibition at 10 µM [5] of 37%, an IC50 [2] of 15.5 µM and an Activity [3] of 0.82 equiv.
